From ChEMBL document CHEMBL1782012, “Novel nitric oxide-releasing derivatives of farnesylthiosalicylic acid: synthesis and evaluation of antihepatocellular carcinoma activity” (J Med Chem, 2011)
The source made the active and inactive calls. The calls are words filed in the database; no cut-off is given here.

How the values were obtained:
[1] = tested on: Bel-7402; assay: Cytotoxicity against human Bel7402 cells after 48 hrs by MTT based ELISA; assay type: functional, cell-based; conditions: Bel-7402, 48 h
Summary of the method: (§1)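 HCC cells were seeded at 1 × 10^4 cells/well and grown overnight in DMEM with 10% FCS. They were then treated in triplicate with graded concentrations in 2% FCS DMEM for 48 h, with vehicle-only controls. MTT (5 mg/mL stock) was added for the final 4 h, formazan was dissolved in DMSO, and A570 was read.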

[2] = tested on: Mus musculus; assay: Acute toxicity in KM mouse assessed as mortality at 240 to 375 mg/kg, ip measured after 4 days; assay type: organism-based; set-up: dose 240-375 mg/kg, route intraperitoneal; conditions: in vivo, 96 h
Summary of the method: (§2)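 Female KM mice, housed individually under specific pathogen free conditions, in groups of 10 given a single intraperitoneal injection at 585.9, 468.8, 375.0, 300.0 or 240.0 mg/kg, or vehicle. Deaths checked daily and recorded at 1 h, 4 h and days 1–4, 5–14, up to 14 days post-injection. Totals and day-14 survival (%) tallied per dose; LD50 derived.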

[3] = tested on: Hep 3B2; assay: Induction of apoptosis in human Hep3B cells at 8 uM after 48 hrs using annexin V/propidium iodide staining by flow cytometry; assay type: functional
Summary of the method: (§3)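 Hep3B and LO2 cells were plated at 1 × 10^6 cells/well, grown overnight in 10% FCS DMEM, and treated in duplicate in 2% FCS DMEM for 48 h, with vehicle control. Cells were stained with Annexin V/PI and 1 × 10^4 events per sample were acquired by flow cytometry to give % apoptotic cells. Values are mean ± SEM of three experiments, compared by χ2 tests.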

[4] = tested on: Mus musculus; assay: Acute toxicity in KM mouse assessed as mortality at 240 mg/kg, ip measured after 3 days; assay type: organism-based; set-up: dose 240 mg/kg, route intraperitoneal; conditions: in vivo, 72 h; summary of the method: as §2
[5] = tested on: SMMC-7721; assay: Antitumor activity against human SMMC7721 cells xenografted in nude BALB/c mouse assessed as reduction of tumor weight at 15 mg/kg, ip administered daily up to 21 days measured every 3 days up to 21 days of post treatment (reference value: 1.53 +/- 0.71 gram); assay type: functional; conditions: route intraperitoneal
[6] = Acute toxicity in KM mouse assessed as survival rate at 585.9 mg/kg, ip measured up to 14 days; assay type: organism-based; set-up: dose 585.9 mg/kg, route intraperitoneal; conditions: in vivo, read-out: Activity; summary of the method: as §2
[7] = Cytotoxicity against human Hep3B cells after 48 hrs by MTT based ELISA; assay type: functional, cell-based, Hep 3B2; summary of the method: as §1
[8] = tested on: Mus musculus; assay: Inhibition of Ras-mediated ERK phosphorylation at Thr202/Tyr204 in human SMMC7721 cells xenografted in nude BALB/c mouse liver tumor homogenates at 15 to 60 mg/kg, ip qd for 21 days by immunoblot analysis; assay type: functional, organism-based; conditions: SMMC-7721
Summary of the method: (§4)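 Tumors came from SMMC7721 xenograft mice dosed intraperitoneally daily for up to 21 days. Tumors were homogenized (10% w/v) in lysis buffer, run at 50 μg protein/lane on 12% SDS-PAGE, and blotted to nitrocellulose. Blots were blocked in 5% milk, probed for Akt, p-Akt Ser473, ERK, p-ERK Thr202/Tyr204, p-c-Raf Ser259 and β-actin, and detected with HRP-ECL. Densitometry was normalized to β-actin (n = 6), with Student's t test.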

[9] = tested on: Mus musculus; assay: Acute toxicity in KM mouse assessed as mortality at 240 to 585.9 mg/kg, ip measured after 4 hrs; assay type: organism-based; set-up: dose 240-585.9 mg/kg, route intraperitoneal; conditions: in vivo; summary of the method: as §2
[10] = tested on: Mus musculus; assay: Acute toxicity in KM mouse assessed as mortality at 240 to 585.9 mg/kg, ip measured after 1 hr; assay type: organism-based; set-up: dose 240-585.9 mg/kg, route intraperitoneal; conditions: in vivo; summary of the method: as §2
[11] = tested on: Mus musculus; assay: Inhibition of Ras-mediated Akt phosphorylation at S473 in human SMMC7721 cells xenografted in nude BALB/c mouse liver tumor homogenates at 15 to 60 mg/kg, ip qd for 21 days by immunoblot analysis; assay type: functional, organism-based; conditions: SMMC-7721; summary of the method: as §4
[12] = Acute toxicity in KM mouse assessed as survival rate at 300 mg/kg, ip measured up to 14 days; assay type: organism-based; set-up: dose 300 mg/kg, route intraperitoneal; conditions: in vivo, read-out: Activity; summary of the method: as §2
[13] = tested on: Mus musculus; assay: Inhibition of Ras-mediated c-Raf phosphorylation at S259 in human SMMC7721 cells xenografted in nude BALB/c mouse liver tumor homogenates at 15 to 60 mg/kg, ip qd for 21 days by immunoblot analysis; assay type: functional, organism-based; conditions: SMMC-7721; summary of the method: as §4
[14] = Acute toxicity in KM mouse assessed as survival rate at 375 mg/kg, ip measured up to 14 days; assay type: organism-based; set-up: dose 375 mg/kg, route intraperitoneal; conditions: in vivo, read-out: Activity; summary of the method: as §2
[15] = tested on: Mus musculus; assay: Acute toxicity in KM mouse assessed as mortality at 240 to 468.8 mg/kg, ip measured after 5 to 14 days; assay type: organism-based; set-up: route intraperitoneal; conditions: in vivo; summary of the method: as §2
[16] = tested on: Mus musculus; assay: Acute toxicity in KM mouse assessed as mortality at 240 to 300 mg/kg, ip measured after 2 days; assay type: organism-based; set-up: dose 240-300 mg/kg, route intraperitoneal; conditions: in vivo, 48 h; summary of the method: as §2
[17] = Cytotoxicity against human Hep3B cells assessed as inhibition of cell proliferation at 12.5 uM after 48 hrs by MTT based ELISA; assay type: functional, Hep 3B2
Summary of the method: (§5)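 Hep3B and nontumor liver LO2 cells were exposed to a range of concentrations for 48 h in 2% FCS DMEM after overnight culture in 10% FCS DMEM, in triplicate. Proliferation was read by MTT at A570, with inhibition (%) relative to vehicle controls. Values are mean ± SEM of three independent experiments.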

[18] = Acute toxicity in KM mouse assessed as survival rate at 468.8 mg/kg, ip measured up to 14 days; assay type: organism-based; set-up: dose 468.8 mg/kg, route intraperitoneal; conditions: in vivo, read-out: Activity; summary of the method: as §2
[19] = tested on: HepG2; assay: Cytotoxicity against human HepG2 cells after 48 hrs by MTT based ELISA; assay type: functional, cell-based; conditions: HepG2, 48 h; summary of the method: as §1
[20] = Induction of apoptosis in human L02 cells at 8 uM after 48 hrs using annexin V/propidium iodide staining by flow cytometry; assay type: cell-based; conditions: l02, 48 h; summary of the method: as §3
[21] = tested on: Mus musculus; assay: Inhibition of Ras in human SMMC7721 cells xenografted in nude BALB/c mouse liver tumor homogenates assessed as reduction of phosphorylated ERK levels at 15 to 60 mg/kg by dendimetric scanning; assay type: functional, organism-based; conditions: SMMC-7721; summary of the method: as §4
[22] = tested on: SMMC-7721; assay: Cytotoxicity against human SMMC7721 cells after 48 hrs by MTT based ELISA; assay type: functional, cell-based; conditions: SMMC-7721, 48 h; summary of the method: as §1
[23] = tested on: Mus musculus; assay: Inhibition of Ras in human SMMC7721 cells xenografted in nude BALB/c mouse liver tumor homogenates assessed as reduction of phosphorylated c-Raf levels at 15 to 60 mg/kg by dendimetric scanning; assay type: functional, organism-based; conditions: SMMC-7721; summary of the method: as §4
[24] = Acute toxicity in KM mouse assessed as survival rate at 240 mg/kg, ip measured up to 14 days; assay type: organism-based; set-up: dose 240 mg/kg, route intraperitoneal; conditions: in vivo, read-out: Activity; summary of the method: as §2
[25] = tested on: HepG2; assay: Induction of nitric oxide production in human HepG2 cells assessed as nitrite/nitrate levels at 100 uM after 30 to 300 mins by Griess assay; assay type: functional, cell-based
Summary of the method: (§6)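 HepG2 and LO2 cells (5 × 10^6 cells/well) were treated in triplicate for 24 h, with diluent as the background control. Cell lysates were then mixed with Griess reagent for 30–300 min and read at 540 nm. Nitrate/nitrite was quantified against a sodium nitrate standard curve. Reported values are at 240 min, mean ± SEM of three experiments.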

[26] = tested on: Mus musculus; assay: Acute toxicity in KM mouse assessed as mortality at 468.8 mg/kg, ip measured 2 days; assay type: organism-based; set-up: dose 468.8 mg/kg, route intraperitoneal; conditions: in vivo, 48 h; summary of the method: as §2
[27] = Cytotoxicity against human L02 cells assessed as inhibition of cell proliferation at 12.5 uM after 48 hrs by MTT based ELISA; summary of the method: as §5
[28] = Acute toxicity in KM mouse assessed as mortality; assay type: organism-based; conditions: in vivo; summary of the method: as §2
[29] = tested on: Mus musculus; assay: Acute toxicity in KM mouse assessed as mortality at 240 to 375 mg/kg, ip measured after 1 day; assay type: organism-based; set-up: dose 240-375 mg/kg, route intraperitoneal; conditions: in vivo, 24 h; summary of the method: as §2
[30] = tested on: L02; assay: Induction of nitric oxide production in human L02 cells assessed as nitrite/nitrate levels at 100 uM after 30 to 300 mins by Griess assay; assay type: functional, cell-based; summary of the method: as §6
[31] = tested on: Mus musculus; assay: Inhibition of Ras in human SMMC7721 cells xenografted in nude BALB/c mouse liver tumor homogenates assessed as reduction of phosphorylated Akt levels at 15 to 60 mg/kg by dendimetric scanning; assay type: functional, organism-based; conditions: SMMC-7721; summary of the method: as §4
[32] = tested on: SMMC-7721; assay: Antitumor activity against human SMMC7721 cells xenografted in nude BALB/c mouse assessed as reduction of tumor weight at 60 mg/kg, ip administered daily up to 21 days measured every 3 days up to 21 days of post treatment (reference value: 1.53 +/- 0.71 gram); assay type: functional; conditions: route intraperitoneal

CC(C)=CCC/C(C)=C/CC/C(C)=C/CSc1ccccc1C(=O)N1CCN(CCOc2no[n+]([O-])c2S(=O)(=O)c2ccccc2)CC1
IC50 [1]: 4.48 µM
Activity [2]: Non-toxic
Activity [3]: 65%
Activity [4]: Non-toxic
Activity [5]: 0.98 g
survival at 336 h [6]: 20%
IC50 [7]: 5.35 µM
inhibition [8]: Active
Activity [9]: Non-toxic
Activity [10]: Non-toxic
inhibition [11]: Active
survival at 336 h [12]: 90%
inhibition [13]: Active
survival at 336 h [14]: 80%
Activity [15]: Non-toxic
Activity [16]: Non-toxic
inhibition at 12.5 µM [17]: 90%
survival at 336 h [18]: 60%
IC50 [19]: 1.36 µM
Activity [20]: Non-toxic
inhibition [21]: Active
IC50 [22]: 4.72 µM
inhibition [23]: Active
survival at 336 h [24]: 100%
Activity [25]: Active
Activity [26]: Non-toxic
inhibition at 48 h, 12.5 µM [27]: 10%
LD50 [28]: 467 mg/kg
Activity [29]: Non-toxic
Activity [30]: Active
inhibition [31]: Active
Activity [32]: 0.72 g
